Rows were chosen to be rich in hits. Some 2.9% of all compounds tested hit in one or more screens of this group.
Wee1 stabilizer – inhibitors of human Wee1 degradation; P30291; HeLa Luc-Wee1K328M stability, luciferase luminescence; 100% = proteasome inhibitor MG132 effect; reporter increase, % at 5 µM; actives 1.2% (n = 220,000);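 active means activation above the mean of all tested compounds plus 3 SD, set per screening run, cut at about 8.8% in these data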;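 further: cells exposed to compound for 20 h before luminescence read; 0% = DMSO alone and 100% = MG132 at 30 µM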
proKLK7 act – activates the human kallikrein-7 zymogen | actives 0.9% (n = 370,000) | purified proKLK7, EDANS-DABCYL substrate fluorescence; 100% is mature enzyme control, 0% vehicle | P49862 | activation, % at 7 µM;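 active means activation above the mean of all tested compounds plus 3 SD, computed per campaign excluding outliers beyond control limits, cut at about 13% in these data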
Runt-SMMHC FRET – Runt domain-CBFb-SMMHC interaction inhibition; Q01196+Q13951; Cerulean-Runt/Venus-CBFb-SMMHC FRET ratio 530/480, 1 h; inhibition, % at 20 µM; actives 0.74% (n = 220,000); AID 1434;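 active means mean inhibition across duplicate retests at 20 µM reaching about 50%, limit read from the data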;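 further: 0% = DMSO wells and 100% = wells with excess untagged CBFb-SMMHC; inhibitors lower the FRET ratio by blocking Runt binding to CBFb-SMMHC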
Target sequence (Q01196 whole entry, looked up, the tested form may be a part): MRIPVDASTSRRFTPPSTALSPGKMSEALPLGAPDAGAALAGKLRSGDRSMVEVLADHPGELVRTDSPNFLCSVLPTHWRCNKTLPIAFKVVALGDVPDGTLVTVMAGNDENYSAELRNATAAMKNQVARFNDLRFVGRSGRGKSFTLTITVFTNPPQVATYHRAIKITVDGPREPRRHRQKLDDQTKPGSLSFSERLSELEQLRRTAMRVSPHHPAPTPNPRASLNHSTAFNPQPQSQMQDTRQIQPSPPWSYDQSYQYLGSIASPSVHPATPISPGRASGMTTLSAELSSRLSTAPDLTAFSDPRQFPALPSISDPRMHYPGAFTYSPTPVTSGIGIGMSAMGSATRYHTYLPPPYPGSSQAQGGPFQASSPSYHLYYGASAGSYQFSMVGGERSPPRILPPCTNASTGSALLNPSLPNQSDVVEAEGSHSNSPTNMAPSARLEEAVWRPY
Target sequence (Q13951 whole entry, looked up, the tested form may be a part): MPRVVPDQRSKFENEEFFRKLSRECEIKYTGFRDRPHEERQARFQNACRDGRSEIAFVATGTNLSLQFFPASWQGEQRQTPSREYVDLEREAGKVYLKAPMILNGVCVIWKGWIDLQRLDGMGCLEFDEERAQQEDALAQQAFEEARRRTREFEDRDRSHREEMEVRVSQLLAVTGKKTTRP
Runt-CBFb FRET – inhibitors of human RUNX1 Runt domain binding to CBFb; Q01196+Q13951; Cerulean-Runt/Venus-CBFb FRET ratio 530/480, 1 h; inhibition, % at 20 µM; actives 0.46% (n = 220,000);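 active means inhibition over about 50% at 20 µM in the single-dose screen, limit read from the data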;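 further: 0% = DMSO wells and 100% = excess unlabeled CBFb competitor control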
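Assay system: Cerulean-Runt domain / Medium: Tris 50 mM pH 7.5, KCl, K2SO4, 0.01% BSA / Timing: protein complex preformed 1 h, compound exposure 1 h, room temperature, dark / Measured by: FRET, excitation 422 nm, emission at 530 and 480 nm / Evaluation: loss of energy transfer signal / Control set: 5 µM unlabeled CBFb as full-inhibition high control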
RanGTP-Imp inh – disruptors of Ran-importin-beta complex formation – biochemical, FRET, CFP-Ran, YFP-importin-beta, homogeneous, primary screen. cell-free CFP-Ran/YFP-importin-beta FRET ratio. inhibition, % (concentration not given with the values). actives 1.1% (n = 300,000);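 active means more than half of the replicate wells show a fall in the fluorescence ratio signal beyond about 16%, limit read from the data, passing the limit was not always enough; inconclusive means exactly half of the replicate wells pass the set limit; inactive means fewer than half of replicates pass the limit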;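 further: 0% = DMSO wells and 100% = Ran loaded with GDP instead of GTP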
AI-2 QS mod – Vibrio harveyi AI-2 quorum sensing modulation; Vibrio harveyi JMH597 AI-2 luminescence/OD600 ratio, 9 h; stronger effect = lower value; strain lacks LuxN and CqsS sensors; 0 = neutral-control median; activity change, % at 7.5 µM; actives 0.4% (n = 300,000); AID 2094; in the data active means activity change below about -75%, passing the limit was not always enough; inconclusive means no clear call, values can overlap the other calls;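 further: luminescence divided by OD600 gain over 9 h not by final OD600 alone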
Wee1 degr conf – confirmation of human Wee1 degradation inhibitors. AID 1410. actives 4% (n = 1,100). shares compounds with Wee1 stabilizer. HeLa Luc-Wee1K328M degradation, luminescence; vehicle 0%, proteasome-blocked wells 100%. activation, % at 5 µM; in the data active means activation above about 8.9%
The depositor's hits bear a star; ? = inconclusive; / = no result given.

SMILES	Wee1 stabilizer	proKLK7 act	Runt-SMMHC FRET	Runt-CBFb FRET	RanGTP-Imp inh	AI-2 QS mod	Wee1 degr conf
O=C(c1ccc(Cl)c(S(=O)(=O)N2CCCCC2)c1)N1CCCCC1	/	0	/	/	-3	5	/
CCC1=[N+](CC(=O)c2ccc(Br)cc2)CCn2c(C)ccc21	11*	2	7	-4	7	45	/
COc1ccccc1OCC(=O)Nc1ccc(N2CCCCC2)cc1	11*	0	1	1	2	13	0
O=C(NCCCN1CCOCC1)C(=O)N/N=C/c1c(Cl)cccc1Cl	16*	0	-3	2	-4	13	3
COc1ccc(CCC(=O)N(C)CC(=O)Nc2cc(C)ccc2C)cc1	17*	0	3	0	4	32	1
O=C(Nc1ccc(OC(F)(F)F)cc1)Nc1cccc([N+](=O)[O-])c1	17*	0	-2	-1	-2	?	2
CCCC/C=C/[C@H](c1ccccc1)[C@H](CO)Cc1cccnc1	/	1	/	/	-3	-6	/
COc1cccc(/C=N/NC(=O)c2cc3c(OC)c(OC)ccc3[nH]2)c1OC	12*	1	3	-2	/	28	10*
CNC(=O)OCc1cccc(COC(=O)NC)n1	0	-1	0	-2	-5	27	/
CCN(CC)CC(=O)NN(Cc1ccccc1)c1ccccc1	11*	1	-1	2	2	18	2
COc1ccc(S[C@]2(C(=O)N3CCCC3)CC(=O)N(C(=O)Nc3ccc(C)c(Cl)c3)[C@@H]2c2ccc(OC)cc2)cc1	/	0	/	/	/	/	/
CCOc1ccccc1NC(=O)Nc1cccc(C(C)=O)c1	15*	1	1	1	1	6	2
COCCCNC(=O)c1c(N)n(/N=C/c2cccnc2)c2nc3ccccc3nc12	3	-1	24	9	8	41	/
Cc1ccc2ccccc2[n+]1CCCS(=O)(=O)[O-]	-2	0	1	-1	5	9	/
O=C(CO/N=C1\CCCc2nonc21)Nc1ccc(Br)cc1	12*	0	-4	2	2	16	7
Cc1ccccc1NC(=O)NC(N)=O	14*	1	-2	-3	-3	15	-2
CC1CCCCC1NC(=O)COC(=O)c1c2c(nc3ccccc13)/C(=C/c1ccco1)CC2 (configuration not stated)	11*	0	/	13	-79	43	-1
Cc1ccc(NC(=O)COc2ccccc2C=O)cc1Cl	16*	0	3	0	-1	29	1
O=C(N[C@@H](Cc1ccccc1)C(=O)NCc1ccc(F)cc1)C1CCNCC1	/	0	/	/	-3	18	/
Cc1cc(N2CCNC[C@H]2C)ccc1N1CCN(Cc2ccccc2)[C@H](C)C1	/	1	/	/	/	/	/
Cc1ccc(-c2c(NC(=O)Nc3ccc(F)cc3)nc3ncccn23)cc1	/	2	/	/	/	/	/
COc1cc(C2Nc3cc(Cl)c(S(N)(=O)=O)cc3S(=O)(=O)N2)cc(OC)c1OC (configuration not stated)	12*	-1	0	-1	-1	13	-1
CCCCOc1ccc(CNC(=O)NS(=O)(=O)c2ccc(OCC)cc2)cc1	13*	0	-2	-2	0	16	3
C=CCOC(=O)C(C#N)c1nc2ccccc2nc1N1CCN(c2ccccc2OC)CC1 (configuration not stated)	1	-1	-2	0	-2	26	/
COc1ccc(CNc2ccc3c(c2)ncn3C)cc1OC	/	0	/	/	-2	13	/
CC(C)c1ccc(/C=N/NC(=O)CC(=O)NC2CCCCC2)cc1	3	0	1	0	?	3	/
C/C(=N\N=c1/sc2ccccc2n1C)c1ccc(N2CCOCC2)cc1	14*	0	2	0	1	10	1
COc1ccc(-c2c(C#N)c(N)nc3c2CCC3)cc1	-2	-7	97*	45	-6	-6	/

Screens from PubChem.
